In assay [1] the test system is Mycolicibacterium smegmatis. The experiment in a line: Antimycobacterial against Mycobacterium smegmatis MC2 by agar dilution method. The format is functional. Summed up: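 MIC read by agar dilution, run in triplicate against M. smegmatis MC², screened in parallel with M. tuberculosis and an MDR-TB clinical isolate.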
(In agar dilution, organisms are placed on agar that contains the substance at set levels.)

In assay [2] the test system is Mycobacterium tuberculosis. The assay can be described thus: Antimycobacterial against Mycobacterium tuberculosis H37Rv by agar dilution method. It counts as functional. Summed up:
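MIC read by agar dilution against M. tuberculosis H37Rv, run in triplicate.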

In brackets after ≈: the same amount, converted by molar mass.

Usually MIC stands for the smallest concentration in the dilution series that meets the test's criterion for growth inhibition. Take `COc1ccc([C@H]2CN(C)[C@@]3(C(=O)Nc4ccccc43)[C@@]23CN(C)CCC3=O)cc1`: the minimum inhibitory concentration (MIC) in assay [1] turned out to be 61.6 µM (≈ 25 µg/mL); in assay [2] it was 30.8 µM (≈ 12.5 µg/mL).
Regarding `NNC(=O)c1ccncc1` [ISONIAZID], the minimum inhibitory concentration (MIC) turned out to be 45.6 µM (≈ 6.25 µg/mL) in assay [1] and 0.39 µM (≈ 0.0535 µg/mL) in assay [2].
The corresponding values for `CC[C@@H](CO)NCCN[C@@H](CC)CO` [ETHAMBUTOL] are 122 µM (≈ 25 µg/mL) and 7.64 µM (≈ 1.56 µg/mL).
The corresponding values for `CN1CCC(=O)[C@]2(C1)[C@@H](c1ccc(Cl)cc1Cl)[C@H](c1ccccc1)N[C@@]21C(=O)Nc2ccccc21` are 98.7 µM (≈ 50 µg/mL) and 12.3 µM (≈ 6.25 µg/mL).
In the case of `CN1CCC(=O)[C@]2(C1)[C@@H](c1ccccc1Cl)[C@H](c1ccccc1)N[C@@]21C(=O)Nc2ccccc21`, the minimum inhibitory concentration (MIC) in assay [1] amounted to 53 µM (≈ 25 µg/mL); in assay [2] it was 13.2 µM (≈ 6.25 µg/mL).
Regarding `CN1CCC(=O)[C@]2(C1)[C@@H](c1ccc(Cl)cc1Cl)CN(C)[C@@]21C(=O)Nc2ccccc21`, the figures for the MIC in assay [1] and in assay [2] were 56.3 µM (≈ 25 µg/mL) and 1.76 µM (≈ 0.782 µg/mL), respectively.
As for `Cc1ccc([C@H]2CN(C)[C@@]3(C(=O)Nc4ccccc43)[C@@]23CN(C)CCC3=O)cc1`, the minimum inhibitory concentration (MIC) in assay [1] stood at 32.1 µM (≈ 12.5 µg/mL); in assay [2], 16.1 µM (≈ 6.25 µg/mL).
The corresponding values for `Cc1ccc([C@H]2[C@H](c3ccccc3)N[C@@]3(C(=O)Nc4ccccc43)[C@@]23CN(C)CCC3=O)cc1` are 111 µM (≈ 50 µg/mL) and 27.7 µM (≈ 12.5 µg/mL).
Regarding `CN1CCC(=O)[C@]2(C1)[C@@H](c1cccc(F)c1)[C@@H]1CCCN1[C@@]21C(=O)Nc2ccccc21`, the minimum inhibitory concentration (MIC) in assay [1] was 29.8 µM (≈ 12.5 µg/mL); in assay [2], 7.46 µM (≈ 3.13 µg/mL).
Take `COc1ccc([C@H]2[C@H](c3ccccc3)N[C@@]3(C(=O)Nc4ccccc43)[C@@]23CN(C)CCC3=O)cc1`: the MIC was determined as 53.5 µM (≈ 25 µg/mL) in assay [1] and 26.7 µM (≈ 12.5 µg/mL) in assay [2].
Regarding `CN1CCC(=O)[C@]2(C1)[C@@H](c1ccccc1Cl)[C@@H]1CCCN1[C@@]21C(=O)Nc2ccccc21`, the results for the minimum inhibitory concentration (MIC) in assay [1] and in assay [2] were 28.7 µM (≈ 12.5 µg/mL) and 3.58 µM (≈ 1.56 µg/mL), respectively.
As to `COc1ccc([C@H]2[C@@H]3CCCN3[C@@]3(C(=O)Nc4ccccc43)[C@@]23CN(C)CCC3=O)cc1`, the figures for the MIC in assay [1] and in assay [2] were 57.9 µM (≈ 25 µg/mL) and 14.5 µM (≈ 6.25 µg/mL), respectively.
For `CN1CCC(=O)[C@]2(C1)[C@@H](c1ccc(Cl)cc1Cl)[C@@H]1CCCN1[C@@]21C(=O)Nc2ccccc21`, in that order: 53.1 µM (≈ 25 µg/mL) and 3.32 µM (≈ 1.56 µg/mL).
On to `NC(=O)c1cnccn1` [PYRAZINAMIDE], for which the figures for the minimal inhibitory concentration (MIC) in assay [1] and in assay [2] were 406 µM (≈ 50 µg/mL) and 50.8 µM (≈ 6.25 µg/mL), respectively.
Turning to `CN1CCC(=O)[C@]2(C1)[C@@H](c1cccc(F)c1)CN(C)[C@@]21C(=O)Nc2ccccc21`, the MIC turned out to be 63.5 µM (≈ 25 µg/mL) in assay [1] and 7.95 µM (≈ 3.13 µg/mL) in assay [2].
`CN1CCC(=O)[C@]2(C1)[C@@H](c1ccccc1Cl)CN(C)[C@@]21C(=O)Nc2ccccc21`: the MIC was 30.5 µM (≈ 12.5 µg/mL) in assay [1] and 7.64 µM (≈ 3.13 µg/mL) in assay [2].
The corresponding values for `CN1CCC(=O)[C@]2(C1)[C@@H](c1cccc(F)c1)[C@H](c1ccccc1)N[C@@]21C(=O)Nc2ccccc21` are 54.9 µM (≈ 25 µg/mL) and 6.87 µM (≈ 3.13 µg/mL).
Take `Cc1ccc([C@H]2[C@@H]3CCCN3[C@@]3(C(=O)Nc4ccccc43)[C@@]23CN(C)CCC3=O)cc1`: the results for the MIC in assay [1] and in assay [2] were 15 µM (≈ 6.25 µg/mL) and 7.53 µM (≈ 3.13 µg/mL), respectively.

For the origin of these results see ChEMBL document CHEMBL1153639, “A facile synthesis and antimycobacterial evaluation of novel spiro-pyrido-pyrrolizines and pyrrolidines” (2009).
